According to ChEMBL document CHEMBL5329149, “Identification of macrocyclic peptides which activate bacterial cylindrical proteases” (RSC Med Chem, 2023):
Blank lines part the entries; values can stand above or below the compound they belong to. Active and inactive are the calls of the source. No cut-off for these calls is given here. Starred links: 1 amine or outer side, 2 acyl side, 3 side chain; linkers in the order of their positions; H or OH if unused. Positions of bridges follow the written chain, without caps; N, C: chain ends. Non-standard residues stand in square brackets, D forms with d. Residues, ends and D or L forms follow the SMILES beside them. *: point of attachment. Phe(3,5-F2) = N[C@@H](Cc1cc(F)cc(F)c1)C(=O)O; X1 = CN(CC(=O)O)c1nc(CC[*:1])cc(CC[*:2])n1; CH2COCH2 = O=C(C[*:1])C[*:2]; Cam = NC(=O)C*

Key:
[1] = molecular target: T1, ATP-dependent Clp protease proteolytic subunit (Staphylococcus aureus (strain NCTC 8325)) (UniProt Q2G036); test: Induction of tetra-decameric form of Staphylococcus aureus ClpP stabilization in Tris-HCl
T1 sequence (whole entry): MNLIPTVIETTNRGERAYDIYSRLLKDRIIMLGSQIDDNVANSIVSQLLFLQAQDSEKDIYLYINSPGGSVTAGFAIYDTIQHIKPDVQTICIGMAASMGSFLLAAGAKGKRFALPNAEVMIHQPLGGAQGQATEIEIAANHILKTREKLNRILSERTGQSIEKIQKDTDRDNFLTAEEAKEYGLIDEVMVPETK
In short: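 S. aureus ClpP (1 mg/mL) incubated overnight at 32 °C with or without ligands (200 µM, DMSO as blank) in destabilizing buffer (100 mM Tris-HCl pH 7.6, 100 mM KCl). Oligomeric state then analysed by gel filtration on a pre-equilibrated Superdex 200 Increase 10/300 column, tetradecamer versus heptamer.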

[2] = molecular target: T1, ATP-dependent Clp protease proteolytic subunit (Staphylococcus aureus (strain NCTC 8325)); test: Activation of Staphylococcus aureus ClpP assessed as FtsZ digestion at 200 uM incubated for 24 hrs by densitometric analysis; settings: filed as activator
In short: (§1)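 Strep-tagged S. aureus ClpP (1.0 µM, expressed in ClpP-deficient E. coli SG1146a) digesting S. aureus FtsZ (4.0 µM, final) with ligand at 37 °C, under the same conditions as the beta-casein assay. Timed aliquots were quenched with SDS loading buffer and heated, then resolved by SDS-PAGE, Coomassie-stained and quantified by densitometry. ≥3 independent experiments.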

[3] = molecular target: T1, ATP-dependent Clp protease proteolytic subunit (Staphylococcus aureus (strain NCTC 8325)); test: Activation of Staphylococcus aureus ClpP assessed as beta-casein digestion using beta-casein/FITC casein as substrate at 200 uM incubated for 24 hrs; settings: filed as activator
In short: (§2)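 Purified ClpP (1.0 µM, final) was incubated with bovine beta-casein (5.0 µM or 3 µM) and ligand at 37 °C, in 100 mM Tris-HCl pH 7.6 with 100 mM KCl or 100 mM HEPES pH 7 with 150 mM NaCl. Timed aliquots were quenched in SDS loading buffer at 90 °C for 5 min, run on SDS-PAGE, stained with Coomassie and quantified by densitometry. ≥3 independent experiments.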

[4] = molecular target: ATP-dependent Clp protease proteolytic subunit (Escherichia coli (strain K12)) (UniProt P0A6G7); test: Activation of Escherichia coli ClpP assessed as increase in fluorescence intensity using beta-casein/FITC casein as substrate at 200 uM incubated for 24 hrs
ATP-dependent Clp protease proteolytic subunit (Escherichia coli (strain K12)), sequence (P0A6G7 whole entry): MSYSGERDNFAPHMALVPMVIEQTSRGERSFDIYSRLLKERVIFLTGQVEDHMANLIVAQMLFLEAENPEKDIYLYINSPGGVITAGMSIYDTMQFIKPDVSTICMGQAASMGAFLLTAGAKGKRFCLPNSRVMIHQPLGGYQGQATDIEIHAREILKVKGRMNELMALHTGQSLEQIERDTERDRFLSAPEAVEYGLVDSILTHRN
In short: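 E. coli ClpP (0.5 µM, His-tagged, expressed in E. coli C41(DE3)) with FITC-casein (1.8 µM) plus bovine beta-casein (4.8 µM), final concentrations. Ligands at 200 µM in 100 mM Tris-HCl pH 7.6, 100 mM KCl, 24 h at 37 °C. Fluorescence read at ex 483/em 530 nm, mean of DMSO wells subtracted. Run in parallel without ClpP to exclude false positives. Duplicates, ≥2 independent experiments, mean ± SD.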

[5] = molecular target: ATP-dependent Clp protease proteolytic subunit (Escherichia coli (strain K12)) (UniProt P0A6G7); test: Activation of Escherichia coli ClpP assessed as beta-casein digestion using beta-casein/FITC casein as substrate at 200 uM incubated for 24 hrs by SDS-PAGE analysis; settings: filed as activator; in short: as §2
[6] = molecular target: T1, ATP-dependent Clp protease proteolytic subunit (Staphylococcus aureus (strain NCTC 8325)); test: Activation of Staphylococcus aureus ClpP assessed as beta-casein digestion using beta-casein/FITC casein as substrate at 10 uM incubated for 24 hrs; settings: filed as activator; in short: as §2
[7] = molecular target: T1, ATP-dependent Clp protease proteolytic subunit (Staphylococcus aureus (strain NCTC 8325)); test: Activation of Staphylococcus aureus ClpP assessed as FtsZ digestion at 10 uM incubated for 24 hrs by densitometric analysis; settings: filed as activator; in short: as §1
[8] = molecular target: T2, ATP-dependent Clp protease proteolytic subunit (Staphylococcus aureus (strain NCTC 8325), UniProt Q2G036); test: Activation of Staphylococcus aureus ClpP assessed as beta-casein digestion using beta-casein/FITC casein as substrate incubated for 24 hrs
T2 sequence (Q2G036 whole entry): T1 sequence (whole entry)

- Activity [1]: Active
- Activity [2]: Active
- Activity [3]: Active
Structure (SMILES): CCCC/C=C/C(=O)N[C@@H](Cc1cc(F)cc(F)c1)C(=O)OC

- Activity [4]: inactive
Structure (SMILES): CC[C@H](C)[C@@H]1NC(=O)CNC(=O)[C@@H](NC(C)=O)CSCC(=O)CSC[C@@H](C(N)=O)NC(=O)CNC(=O)[C@@H](Cc2ccccc2)NC(=O)CNC1=O

- Activity [4]: inactive
Structure (SMILES): CC[C@H](C)[C@H](NC(=O)CNC(=O)[C@H](CSCC(N)=O)NC(C)=O)C(=O)NCC(=O)N[C@@H](Cc1ccccc1)C(=O)NCC(=O)N[C@@H](C)C(=O)N[C@@H](CSCC(N)=O)C(N)=O (Ac-C(Cam)GIGFGAC(Cam)-NH2)

- Activity [4]: inactive
Structure (SMILES): CC[C@H](C)[C@H](NC(=O)CNC(=O)[C@H](CSCC(N)=O)NC(C)=O)C(=O)NCC(=O)N[C@@H](Cc1cc(F)cc(F)c1)C(=O)NCC(=O)N[C@@H](CSCC(N)=O)C(N)=O (Ac-C(Cam)GIG[Phe(3,5-F2)]GC(Cam)-NH2)

- Activity [4]: inactive
Structure (SMILES): CC[C@H](C)[C@H](NC(=O)[C@H](CSCC(N)=O)NC(C)=O)C(=O)NCC(=O)N[C@@H](Cc1ccccc1)C(=O)NCC(=O)N[C@@H](C)C(=O)N[C@@H](CSCC(N)=O)C(N)=O (Ac-C(Cam)IGFGAC(Cam)-NH2)

- Activity [4]: inactive
Structure (SMILES): CC[C@H](C)[C@H](NC(=O)[C@H](CSCC(N)=O)NC(C)=O)C(=O)NCC(=O)N[C@@H](Cc1ccccc1)C(=O)NCC(=O)N[C@@H](CSCC(N)=O)C(N)=O (Ac-C(Cam)IGFGC(Cam)-NH2)

- Activity [4]: inactive
Structure (SMILES): CC[C@H](C)[C@@H]1NC(=O)CNC(=O)[C@@H](NC(C)=O)CSCCc2cc(nc(N(C)CC(=O)O)n2)CCSC[C@@H](C(N)=O)NC(=O)CNC(=O)[C@H](Cc2cc(F)cc(F)c2)NC(=O)CNC1=O (Ac-CGIG[Phe(3,5-F2)]GC-NH2; linker 1-7 via X1)

Continued, compound first:

Structure (SMILES): CC[C@H](C)[C@@H]1NC(=O)CNC(=O)[C@@H](NC(C)=O)CSCC(=O)CSC[C@@H](C(N)=O)NC(=O)CNC(=O)[C@H](Cc2ccccc2)NC(=O)CNC1=O
- Activity [2]: Active
- Activity [5]: Active
- Activity [3]: Active

Structure (SMILES): CC[C@H](C)[C@@H]1NC(=O)CNC(=O)[C@H](NC(C)=O)CSCC(=O)CSC[C@@H](C(N)=O)NC(=O)CNC(=O)[C@H](C)NC(=O)CNC1=O
- Activity [4]: inactive

Structure (SMILES): C[C@@H]1C[C@H]2C(=O)OC[C@H](NC(=O)[C@H](Cc3cc(F)cc(F)c3)NC(=O)CCC3CCCCC3)C(=O)N3CCC[C@H]3C(=O)N3CCCC[C@H]3C(=O)N[C@@H](C)C(=O)N2C1
- Activity [1]: Active
- Activity [6]: Active
- Activity [7]: Active

Structure (SMILES): CC[C@H](C)[C@H](NC(=O)CNC(=O)[C@H](CSCC(N)=O)NC(C)=O)C(=O)NCC(=O)N[C@@H](Cc1ccccc1)C(=O)NCC(=O)N[C@@H](C)C(=O)N[C@H](C(=O)N[C@@H](CSCC(N)=O)C(N)=O)[C@@H](C)O (Ac-C(Cam)GIGFGATC(Cam)-NH2)
- Activity [4]: inactive

Structure (SMILES): CC[C@H](C)[C@H](NC(=O)CNC(=O)[C@H](CSCC(N)=O)NC(C)=O)C(=O)NCC(=O)N[C@@H](Cc1ccccc1)C(=O)NCC(=O)N[C@@H](CSCC(N)=O)C(N)=O (Ac-C(Cam)GIGFGC(Cam)-NH2)
- Activity [4]: inactive

Structure (SMILES): CC[C@H](C)[C@H](NC(=O)[C@H](CSCC(N)=O)NC(C)=O)C(=O)NCC(=O)N[C@@H](Cc1ccccc1)C(=O)NCC(=O)N[C@@H](C)C(=O)N[C@H](C(=O)N[C@@H](CSCC(N)=O)C(N)=O)[C@@H](C)O (Ac-C(Cam)IGFGATC(Cam)-NH2)
- Activity [4]: inactive

Structure (SMILES): CC[C@H](C)[C@@H]1NC(=O)CNC(=O)[C@@H](NC(C)=O)CSCC(=O)CSC[C@@H](C(N)=O)NC(=O)CNC(=O)[C@H](Cc2cc(F)cc(F)c2)NC(=O)CNC1=O (Ac-CGIG[Phe(3,5-F2)]GC-NH2; linker 1-7 via CH2COCH2)
- Activity ([4]; filed as activator): Active
- EC50 [8]: 41 µM
- Activity [2]: Active
- Activity [5]: Active
- Activity [3]: Active
